Experimental data published in ChEMBL document CHEMBL1158033, “C-26 and C-30 apocarotenoids from seeds of Ditaxis heterantha with antioxidant activity and protection against DNA oxidative damage” (J Nat Prod, 2006).

What was measured:
[1] = Antiradical activity assessed as DPPH radical scavenging activity at 1500 uM by spectrophotometry relative to control; assay type: physicochemical
Outline: (§1)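 Sample (150–1500 μM; MeOH, or Et2O for lycopene, β-carotene, astaxanthin) added to 150 μM DPPH in MeOH and kept in the dark at ~20 °C for 60 min. Absorbance read at 520 nm. Activity = 100 × (1 − Asample/Acontrol), with control lacking sample. Triplicates; Tukey's test and Pearson correlation.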

[2] = Antiradical activity assessed as DPPH radical scavenging activity at 1050 uM by spectrophotometry relative to control; assay type: physicochemical; outline: as §1
[3] = Antigenotoxic activity against H2O2-induced oxidative DNA damage in rat lymphocyte assessed as olive tail moment at 1000 uM by comet assay; assay type: functional
Outline: (§2)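 Rat peripheral blood mononuclear cells isolated on Histopaque 1077, 1×10^7 cells/mL in cold PBS pH 7.4, viability >90% by trypan blue. Cells preincubated with sample in DMSO (5%) at 37 °C for 30 min, then H2O2 1 mM final, 37 °C for 10 min. Alkaline comet assay, ethidium bromide stain, image analysis of 50 cells, 400×. Mean ± SE of four values, one-way ANOVA.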

Lymphocyte = experiment: Antigenotoxic activity against H2O2-induced oxidative DNA damage in rat lymphocyte assessed as cauda tail moment at 1000 uM by comet assay; assay type: functional; outline: as §2
[4] = Antigenotoxic activity against H2O2-induced oxidative DNA damage in rat lymphocyte assessed as tail length at 1000 uM by comet assay; assay type: functional; outline: as §2
[5] = Antigenotoxic activity against H2O2-induced oxidative DNA damage in rat lymphocyte assessed as cauda tail moment at 500 uM by comet assay; assay type: functional; outline: as §2
[6] = Antigenotoxic activity against H2O2-induced oxidative DNA damage in rat lymphocyte assessed as olive tail moment at 500 uM by comet assay; assay type: functional; outline: as §2
[7] = Antigenotoxic activity against H2O2-induced oxidative DNA damage in rat lymphocyte assessed as tail length at 500 uM by comet assay; assay type: functional; outline: as §2
[8] = Antiradical activity assessed as DPPH radical scavenging activity at 150 uM by spectrophotometry relative to control; assay type: physicochemical; outline: as §1
[9] = Antiradical activity assessed as DPPH radical scavenging activity at 750 uM by spectrophotometry relative to control; assay type: physicochemical; outline: as §1

SMILES | Activity [1] [%] | Activity [2] | Activity [3] [a.u.] | Activity (Lymphocyte) [a.u.] | Activity [4] [um] | Activity [5] [a.u.] | Activity [6] [a.u.] | Activity [7] [um] | Activity [8] | Activity [9]
CC1=C(/C=C/C(C)=C/C=C/C(C)=C/C=C/C=C(C)/C=C/C=C(C)/C=C/C2=C(C)CCCC2(C)C)C(C)(C)CCC1 [BETA CAROTENE] | 36 | Active | – | – | – | – | – | – | – | –
CC1=C(/C=C/C(C)=C/C=C/C(C)=C/C=C/C=C(C)/C=C/C=C(C)/C=C/C2=C(C)C(=O)[C@@H](O)CC2(C)C)C(C)(C)C[C@H](O)C1=O [ASTAXANTHIN] | 52 | Active | – | – | – | – | – | – | – | –
COC(=O)/C(C)=C/C=C/C(C)=C/C=C/C=C(C)/C=C/C=C(C)/C=C/[C@]12O[C@@H](CC1(C)C)C[C@]2(C)O [DITAXIN] | 12 | Active | 8.21 | 12.27 | 28.15 | 18.8 | 11.58 | 35.94 | – | –
COC(=O)/C(C)=C/C=C/C=C(C)/C=C/C=C(C)/C=C/[C@@H]1C(C)=CC(=O)CC1(C)C [HETERANTHIN] | 21 | Active | 4.4 | 6.24 | 20.93 | 17.02 | 10.8 | 34.13 | Active | Active
CC(C)=CCC/C(C)=C/C=C/C(C)=C/C=C/C(C)=C/C=C/C=C(C)/C=C/C=C(C)/C=C/C=C(\C)CCC=C(C)C [LYCOPENE] | 36 | Active | – | – | – | – | – | – | – | –
